Reference: ChEMBL document CHEMBL5344404, “Design and optimization of oestrogen receptor PROTACs based on 4-hydroxytamoxifen” (Eur J Med Chem, 2022)
Activity calls are given as the source filed them. No cut-off for these calls is given here.

Experiments:
[1] = molecular target: T1, Protein cereblon/Estrogen receptor (Homo sapiens, UniProt P03372+Q96SW2); assay: PROTAC activity at CRBN/ERalpha in human MCF7 cells assessed as reduction in ERalpha protein level at 1 uM measured after 24 hrs by Western blot analysis; type: cell-based
Method in brief: (§1)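 MCF-7 cells given the PROTAC at 1 µM for periods of 1–48 h, with DMSO controls held 48 h. Cell lysates immunoblotted for ERα.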
Target sequence in this assay (P03372 whole entry, looked up): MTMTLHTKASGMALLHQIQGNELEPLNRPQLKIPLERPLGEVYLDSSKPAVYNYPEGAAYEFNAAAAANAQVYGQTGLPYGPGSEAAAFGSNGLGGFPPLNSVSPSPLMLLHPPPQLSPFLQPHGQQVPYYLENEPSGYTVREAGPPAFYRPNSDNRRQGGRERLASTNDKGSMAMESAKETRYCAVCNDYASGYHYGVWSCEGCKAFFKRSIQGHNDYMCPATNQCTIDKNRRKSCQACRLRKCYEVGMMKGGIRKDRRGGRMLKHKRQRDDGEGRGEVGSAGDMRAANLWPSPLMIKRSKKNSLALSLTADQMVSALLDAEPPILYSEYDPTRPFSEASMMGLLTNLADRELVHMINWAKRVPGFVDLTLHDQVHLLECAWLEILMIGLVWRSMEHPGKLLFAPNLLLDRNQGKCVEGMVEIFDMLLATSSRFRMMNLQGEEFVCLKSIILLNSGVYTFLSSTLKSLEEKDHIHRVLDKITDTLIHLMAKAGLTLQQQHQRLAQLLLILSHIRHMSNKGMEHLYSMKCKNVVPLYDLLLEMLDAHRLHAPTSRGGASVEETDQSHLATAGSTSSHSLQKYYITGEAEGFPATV
Target sequence in this assay (Q96SW2 whole entry, looked up): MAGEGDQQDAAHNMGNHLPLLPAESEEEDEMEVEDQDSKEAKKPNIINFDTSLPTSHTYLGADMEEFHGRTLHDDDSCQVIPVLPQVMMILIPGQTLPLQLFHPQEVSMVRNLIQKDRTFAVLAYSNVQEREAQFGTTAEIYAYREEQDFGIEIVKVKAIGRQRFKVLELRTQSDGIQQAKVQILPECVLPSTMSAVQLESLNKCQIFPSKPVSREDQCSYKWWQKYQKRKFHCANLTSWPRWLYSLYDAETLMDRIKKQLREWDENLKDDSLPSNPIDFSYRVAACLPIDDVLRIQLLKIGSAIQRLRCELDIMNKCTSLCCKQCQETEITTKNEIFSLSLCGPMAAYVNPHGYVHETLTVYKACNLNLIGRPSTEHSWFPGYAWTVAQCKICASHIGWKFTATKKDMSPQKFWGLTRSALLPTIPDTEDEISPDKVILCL

[2] = molecular target: T1, Protein cereblon/Estrogen receptor; assay: PROTAC activity at CRBN/ERalpha in human MCF7 cells assessed as reduction in ERalpha protein level at 5 to 10 uM measured after 24 hrs by Western blot analysis; type: cell-based; settings: dose 5-10 µM
Method in brief: (§2)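 MCF-7 breast cancer cells exposed to the PROTAC over a concentration series for 24 h. ERα in cell lysates then assessed by immunoblotting.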
Target sequence in this assay (P03372 whole entry, looked up): as the sequence (P03372 whole entry, looked up) above
Target sequence in this assay (Q96SW2 whole entry, looked up): as the sequence (Q96SW2 whole entry, looked up) above

[3] = molecular target: T2, von Hippel-Lindau disease tumor suppressor/Estrogen receptor (Homo sapiens, UniProt P03372+P40337); assay: PROTAC activity at VHL E3 ligase/ERalpha in human MCF7 cells assessed as reduction in ERalpha protein level at 10 nM incubated for 24 hrs by Western blot analysis; type: cell-based
Target sequence in this assay (P03372 whole entry, looked up): as the sequence (P03372 whole entry, looked up) above
Target sequence in this assay (P40337 whole entry, looked up): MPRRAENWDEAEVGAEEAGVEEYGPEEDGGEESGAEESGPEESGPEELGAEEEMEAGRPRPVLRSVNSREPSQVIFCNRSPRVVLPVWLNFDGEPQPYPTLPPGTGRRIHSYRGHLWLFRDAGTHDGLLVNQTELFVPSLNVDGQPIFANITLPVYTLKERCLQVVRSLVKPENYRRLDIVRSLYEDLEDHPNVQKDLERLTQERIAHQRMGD

[4] = molecular target: T2, von Hippel-Lindau disease tumor suppressor/Estrogen receptor; assay: PROTAC activity at VHL E3 ligase/ERalpha in human MCF7 cells assessed as reduction in ERalpha protein level incubated for 24 hrs by Western blot analysis; type: cell-based
Method in brief: (§3)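 MCF-7 cells treated 24 h across a broad concentration range. ERα quantified on Western blots and normalized to GAPDH, then plotted against PROTAC concentration to give DC50 (concentration giving 50% protein degradation). Replicates: 2 biological for the CRBN series, triplicates for the VHL series.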
Target sequence in this assay (P03372 whole entry): as the sequence (P03372 whole entry, looked up) above
Target sequence in this assay (P40337 whole entry): as the sequence (P40337 whole entry, looked up) above

[5] = molecular target: T2, von Hippel-Lindau disease tumor suppressor/Estrogen receptor; assay: PROTAC activity at VHL E3 ligase/ERalpha in human T47D cells assessed as reduction in ERalpha protein level at 0.01 to 10 uM incubated for 24 hrs by Western blot analysis; type: cell-based; settings: dose 0.01-10 µM
Target sequence in this assay (P03372 whole entry, looked up): as the sequence (P03372 whole entry, looked up) above
Target sequence in this assay (P40337 whole entry, looked up): as the sequence (P40337 whole entry, looked up) above

[6] = molecular target: T2, von Hippel-Lindau disease tumor suppressor/Estrogen receptor; assay: PROTAC activity at VHL E3 ligase/ERalpha in human MCF7 cells assessed as reduction in ERalpha protein level at 2500 nM pretreated with carfilzomib at 1 uM for 30 mins followed by compound addition and measured after 6 hrs by Western blot analysis; type: cell-based
Target sequence in this assay (P03372 whole entry, looked up): as the sequence (P03372 whole entry, looked up) above
Target sequence in this assay (P40337 whole entry, looked up): as the sequence (P40337 whole entry, looked up) above

[7] = molecular target: T2, von Hippel-Lindau disease tumor suppressor/Estrogen receptor; assay: PROTAC activity at VHL E3 ligase/ERalpha in human MCF7 cells assessed as reduction in ERalpha protein level at 2500 nM pretreated with MLN4924 at 1 uM for 30 mins followed by compound addition and measured after 6 hrs by Western blot analysis; type: cell-based
Target sequence in this assay (P03372 whole entry, looked up): as the sequence (P03372 whole entry, looked up) above
Target sequence in this assay (P40337 whole entry, looked up): as the sequence (P40337 whole entry, looked up) above

[8] = molecular target: T2, von Hippel-Lindau disease tumor suppressor/Estrogen receptor; assay: PROTAC activity at VHL E3 ligase/ERalpha in human MCF7 cells assessed as reduction in ERalpha protein level at 0.01 to 10 uM incubated for 24 hrs by Western blot analysis; type: cell-based; settings: dose 0.01-10 µM
Method in brief: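 MCF-7 cells incubated with the PROTAC at several concentrations for 24 h. Lysates analysed by immunoblotting for ERα.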
Target sequence in this assay (P03372 whole entry, looked up): as the sequence (P03372 whole entry, looked up) above
Target sequence in this assay (P40337 whole entry, looked up): as the sequence (P40337 whole entry, looked up) above

[9] = molecular target: T1, Protein cereblon/Estrogen receptor; assay: PROTAC activity at CRBN/ERalpha in human MCF7 cells assessed as reduction in ERalpha protein level at 1 to 5 uM incubated for 24 hrs by Western blot analysis; type: cell-based; settings: dose 1-5 µM; method in brief: as §2
Target sequence in this assay (P03372 whole entry, looked up): as the sequence (P03372 whole entry, looked up) above
Target sequence in this assay (Q96SW2 whole entry, looked up): as the sequence (Q96SW2 whole entry, looked up) above

[10] = molecular target: T1, Protein cereblon/Estrogen receptor; assay: PROTAC activity at CRBN/ERalpha in human MCF7 cells assessed as reduction in ERalpha protein level at 1 uM measured after 1 to 12 hrs by Western blot analysis; type: cell-based; settings: time 1-12 hrs; method in brief: as §1
Target sequence in this assay (P03372 whole entry, looked up): as the sequence (P03372 whole entry, looked up) above
Target sequence in this assay (Q96SW2 whole entry, looked up): as the sequence (Q96SW2 whole entry, looked up) above

[11] = molecular target: T1, Protein cereblon/Estrogen receptor; assay: PROTAC activity at CRBN/ERalpha in human MCF7 cells assessed as reduction in ERalpha protein level incubated for 24 hrs by Western blot analysis; type: cell-based; method in brief: as §3
Target sequence in this assay (P03372 whole entry): as the sequence (P03372 whole entry, looked up) above
Target sequence in this assay (Q96SW2 whole entry): as the sequence (Q96SW2 whole entry, looked up) above

[12] = molecular target: T1, Protein cereblon/Estrogen receptor; assay: PROTAC activity at CRBN/ERalpha in human MCF7 cells assessed as reduction in ERalpha protein level at 1 uM pretreated with bortezomib at 1 uM for 1 hr followed by compound addition for 12 hrs by Western blot analysis; type: cell-based
Method in brief: (§4)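 Rescue assay in MCF-7 cells. Cells pre-treated 1 h with bortezomib 1 µM or MLN4924 1 µM, then given the PROTAC at 1 µM for 12 h. ERα read by immunoblot.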
Target sequence in this assay (P03372 whole entry, looked up): as the sequence (P03372 whole entry, looked up) above
Target sequence in this assay (Q96SW2 whole entry, looked up): as the sequence (Q96SW2 whole entry, looked up) above

[13] = molecular target: T1, Protein cereblon/Estrogen receptor; assay: PROTAC activity at CRBN/ERalpha in human MCF7 cells assessed as reduction in ERalpha protein level at 1 uM pretreated with MLN4924 at 1 uM for 1 hr followed by compound addition for 12 hrs by Western blot analysis; type: cell-based; method in brief: as §4
Target sequence in this assay (P03372 whole entry, looked up): as the sequence (P03372 whole entry, looked up) above
Target sequence in this assay (Q96SW2 whole entry, looked up): as the sequence (Q96SW2 whole entry, looked up) above

[14] = molecular target: Estrogen receptor/E3 ubiquitin-protein ligase XIAP (Homo sapiens, UniProt P03372+P98170); assay: PROTAC activity at XIAP/ERalpha (unknown origin); type: protein assay
[15] = molecular target: T2, von Hippel-Lindau disease tumor suppressor/Estrogen receptor; assay: PROTAC activity at VHL/ERalpha (unknown origin); type: protein assay
Target sequence in this assay (P03372 whole entry): as the sequence (P03372 whole entry, looked up) above
Target sequence in this assay (P40337 whole entry): as the sequence (P40337 whole entry, looked up) above

Sequence of Estrogen receptor/E3 ubiquitin-protein ligase XIAP (P03372 whole entry): as the sequence (P03372 whole entry, looked up) above
Sequence of Estrogen receptor/E3 ubiquitin-protein ligase XIAP (P98170 whole entry): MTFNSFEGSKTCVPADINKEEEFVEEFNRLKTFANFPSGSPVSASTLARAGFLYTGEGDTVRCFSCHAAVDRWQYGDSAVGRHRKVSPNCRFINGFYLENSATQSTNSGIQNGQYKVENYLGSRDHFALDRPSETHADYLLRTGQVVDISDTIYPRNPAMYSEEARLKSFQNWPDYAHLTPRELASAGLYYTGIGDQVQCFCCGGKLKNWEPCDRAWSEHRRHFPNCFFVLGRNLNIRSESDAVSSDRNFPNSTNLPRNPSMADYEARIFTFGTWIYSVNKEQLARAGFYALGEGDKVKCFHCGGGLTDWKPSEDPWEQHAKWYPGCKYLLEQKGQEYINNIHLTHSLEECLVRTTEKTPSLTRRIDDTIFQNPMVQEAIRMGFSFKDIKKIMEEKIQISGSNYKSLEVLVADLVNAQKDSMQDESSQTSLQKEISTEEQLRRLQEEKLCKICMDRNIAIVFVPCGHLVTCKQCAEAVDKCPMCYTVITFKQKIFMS

With `CC/C(=C(\c1ccc(O)cc1)c1ccc(OCCN(C)C(=O)CCc2cn(CCOCCOCCOCCNc3cccc4c3C(=O)N(C3CCC(=O)N(C)C3=O)C4=O)nn2)cc1)c1ccccc1` (configuration not stated) the Activity [1] was “inactive” and the Activity [2] was “Active”.
For `CC/C(=C(\c1ccc(O)cc1)c1ccc(OCCN(C)C(=O)CCc2cn(CCCCCC(=O)N[C@H](C(=O)N3C[C@H](O)C[C@H]3C(=O)N[C@@H](C)c3ccc(-c4scnc4C)cc3)C(C)(C)C)nn2)cc1)c1ccccc1`, the Activity [3] was “Active”, the EC50 [4] was 0.0053 µM and the Activity [5] was “Active”. The Activity [6] was “inactive” and the Activity [7] was “inactive”.
`CC/C(=C(\c1ccc(O)cc1)c1ccc(OCCN(C)C(=O)CCc2cn(CCCC(=O)N[C@H](C(=O)N3C[C@H](O)C[C@H]3C(=O)N[C@@H](C)c3ccc(-c4scnc4C)cc3)C(C)(C)C)nn2)cc1)c1ccccc1` was tested, and the Activity [3] was “Active”, the EC50 [4] was 0.0045 µM and the Activity [5] was “Active”. The Activity [6] was “inactive” and the Activity [7] was “inactive”.
For `CC/C(=C(\c1ccc(O)cc1)c1ccc(OCCN(C)C(=O)CCc2cn(CCCC(=O)N[C@H](C(=O)N3C[C@@H](O)C[C@H]3C(=O)N[C@@H](C)c3ccc(-c4scnc4C)cc3)C(C)(C)C)nn2)cc1)c1ccccc1`, the Activity [8] was “inactive”.
In the case of `CC/C(=C(\c1ccc(O)cc1)c1ccc(OCCN(C)C(=O)CCc2cn(CCOCCOCCOCCNc3cccc4c3C(=O)N(C3CCC(=O)NC3=O)C4=O)nn2)cc1)c1ccccc1` (configuration not stated), the Activity [9] is reported as “Active”, the Activity [10] is reported as “inactive” and the EC50 [11] is reported as 0.0119 µM. The Activity [12] was “inactive” and the Activity [13] was “inactive”.
`CC/C(=C(\c1ccc(O)cc1)c1ccc(OCCN(C)C(=O)CCc2cn(CCOCCNc3cccc4c3C(=O)N(C3CCC(=O)NC3=O)C4=O)nn2)cc1)c1ccccc1` (configuration not stated) was tested, and the Activity [9] was “Active”.
An EC50 [14] of 0.01 µM was found for `CC/C(=C(\c1ccc(O)cc1)c1ccc(OCCN(C)C(=O)COCCOCCOCCOc2cccc(C(=O)c3csc([C@@H]4CCCN4C(=O)[C@@H](NC(=O)[C@H](C)NC)C4CCCCC4)n3)c2)cc1)c1ccccc1` in this work.
An EC50 [15] of 16 µM was found for `CC[C@H](C)[C@H](NC(=O)[C@H](Cc1ccc(O)cc1)NC(=O)[C@@H]1CC(O)CN1C(=O)[C@H](C)NC(=O)[C@H](CC(C)C)NC(=O)CCCCCCC(=O)NCC(=O)OC1CC[C@H]2[C@@H]3CCc4cc(O)ccc4[C@H]3CC[C@]12C)C(=O)O` (some centres not stated) in this work.
An EC50 [14] of under 1 µM was found for `CNCC(=O)N[C@H](C(=O)N1Cc2cc(OCCOCCOCCOCCOc3ccc(Oc4c(-c5ccc(O)cc5)sc5cc(O)ccc45)cc3)ccc2C[C@H]1C(=O)N[C@@H]1CCCc2ccccc21)C(C)(C)C` in this work.
